NadD inh – inhibitors of Staphylococcus aureus NadD; inhibition, % at 20 µM; purified NadD enzyme, colorimetric absorbance read-out; AID 602399; 360,000 tested, 0.78% active; in the data active = inhibition above about 26%
HCV core dimer – HCV core protein dimerization inhibition; 300,000 tested, 0.33% active; inhibition, % at 5 µM; TR-FRET GST/Flag-core106 dimerization, 1536-well;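 active = inhibition above the mean of all tested compounds plus 3 SD, set per screening campaign, cut at about 45% in these data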
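Test system: GST/Flag-tagged HCV core106 proteins; Medium: KF-containing HEPES buffer, pH 7.45, DTT, CHAPS, BSA; Times: compound-protein-antibody incubation 4 h at 22.5 °C; Detection: TR-FRET 671 and 617 nm emission; Benchmarks: wells lacking GST-core106 and wells with excess unlabelled core106.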
ABHD5 PLIN5 PPI – blocks binding of human ABHD5 to perilipin-5; inhibition, % at 4 µM; 360,000 tested, 0.78% active; Split G. princeps luciferase complementation, luminescence, 4 h; Q00G26+Q8WTS1; AID 602281;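 active = inhibition above the mean inhibition across every tested compound plus 3 SD, cut at about 22% in these data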;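 also: 0% = DMSO only wells and the 100% control is not disclosed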
Target sequence (Q00G26 whole entry, looked up): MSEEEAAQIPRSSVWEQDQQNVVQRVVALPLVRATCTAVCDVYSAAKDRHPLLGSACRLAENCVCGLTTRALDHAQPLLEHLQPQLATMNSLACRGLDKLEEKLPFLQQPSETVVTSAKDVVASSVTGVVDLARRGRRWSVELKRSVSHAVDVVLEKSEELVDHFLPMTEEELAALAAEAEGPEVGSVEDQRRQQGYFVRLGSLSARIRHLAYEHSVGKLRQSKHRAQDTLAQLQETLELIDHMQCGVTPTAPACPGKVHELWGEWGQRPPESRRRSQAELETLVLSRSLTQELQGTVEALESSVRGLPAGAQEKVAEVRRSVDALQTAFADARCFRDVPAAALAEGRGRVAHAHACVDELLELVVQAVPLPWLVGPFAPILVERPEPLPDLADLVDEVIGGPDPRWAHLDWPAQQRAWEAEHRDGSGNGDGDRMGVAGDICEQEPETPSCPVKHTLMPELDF
Target sequence (Q8WTS1 whole entry, looked up): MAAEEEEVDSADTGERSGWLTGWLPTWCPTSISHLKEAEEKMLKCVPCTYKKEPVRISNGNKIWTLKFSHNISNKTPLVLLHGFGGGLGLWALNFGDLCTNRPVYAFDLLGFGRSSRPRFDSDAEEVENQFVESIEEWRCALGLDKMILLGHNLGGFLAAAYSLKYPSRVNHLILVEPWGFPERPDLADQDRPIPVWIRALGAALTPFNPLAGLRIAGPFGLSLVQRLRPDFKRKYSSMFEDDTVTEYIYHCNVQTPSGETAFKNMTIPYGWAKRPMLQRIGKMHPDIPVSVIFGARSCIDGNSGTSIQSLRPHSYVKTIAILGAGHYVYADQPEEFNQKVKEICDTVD
rCAG RNA binder – r(CAG) repeat RNA binding; 370,000 tested, 1.3% active; inhibition, % at 3 µM; TO-PRO-1 dye displacement fluorescence;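 active = inhibition above the plate cutoff, the mean of all test compounds on that plate plus 3 SD, cut at about 35% in these data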;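 also: 0% = DMSO alone and 100% = 100 µM mitoxantrone as full dye displacement; higher means more dye released from RNA so lower well fluorescence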
ABHD5 PLIN5 conf – ABHD5-PLIN5 interaction inhibition, confirmed; shares compounds with ABHD5 PLIN5 PPI; biochemical ABHD5-PLIN5 interaction, luminescence; inhibition, % at 4 µM; 2,200 tested, 67% active; in the data active = inhibition above about 23%;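 also: 0% = DMSO vehicle wells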
HNF4 split-luc – HNF4 split-luciferase signal hit, counter-screen. AID 651674. HNF4 dimerization, luminescence, biochemical. shares compounds with ABHD5 PLIN5 PPI. 2,200 tested, 77% active. inhibition, % at 4 µM;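 active = mean inhibition across replicate wells exceeding the computed hit threshold, cut at about 13% in these data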;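 also: light from luciferase halves that rejoin when HNF4 fusion proteins dimerize; 0% = DMSO only wells and the 100% control is not given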
Starred values were filed as active, the others as inactive; . = no result shown. In the library only some 2.6% were active in any assay of this set; here they are far more common.

SMILES | NadD inh | HCV core dimer | ABHD5 PLIN5 PPI | rCAG RNA binder | ABHD5 PLIN5 conf | HNF4 split-luc
Cc1ccc(C(C)C)c(OCc2nn(CC(=O)c3ccc(Cl)cc3)c3[n+]2CCCCC3)c1 | 9.0 | -13.8 | 20.2 | 5.2 | . | .
O=C(Nc1ccc2c(c1)Cc1ccccc1-2)NC1CCCCN(Cc2ccc(Cl)cc2)C1=O (centres undefined) | . | . | . | 12.8 | . | .
C[C@H](CO)N1C[C@H](C)[C@H](CN(C)C(=O)C2CCCCC2)OCc2cnnn2CCCC1=O | . | . | . | 2.8 | . | .
COC(=O)c1ccc2c(c1)C(C)(C)C(/C=C/c1ccc(O)cc1)=[N+]2C | 26.8 | 4.8 | 70.9* | -45.7 | 101.8* | 100.6*
COc1ccc(S(=O)(=O)Nc2cccc3c2O[C@H](CN(C)Cc2ccncc2)[C@@H](C)CN([C@H](C)CO)C3=O)cc1 | 0.7 | . | 24.3* | -6.1 | 3.3 | 0.2
COc1ccc(C)c2sc(N(CCN(C)C)C(=O)/C=C/c3cccs3)nc12 | -3.9 | -7.3 | 35.1* | 0.0 | 22.6* | 7.5
COc1ccc(CCNC(=O)CN(c2cccc([N+](=O)[O-])c2)S(C)(=O)=O)cc1OC | -7.2 | -0.6 | 81.8* | -1.2 | 6.7 | 5.0
O=C(/C=C/c1cccc2ccccc12)c1ccncc1 | 19.6 | -2.6 | 65.2* | 5.0 | 96.4* | 96.2*
C[C@@H]1CN([C@H](C)CO)C(=O)c2cc(NC(=O)Nc3ccc(F)cc3)ccc2O[C@@H](C)CCCCO[C@@H]1CN(C)C(=O)CCCN(C)C | . | . | . | 6.8 | . | .
CCOC(=O)C1=C(C)NC(C)=C(C(=O)OCC)C1C(=O)OCC(=O)N(C)C1CCS(=O)(=O)C1 (centres undefined) | -3.1 | -1.1 | 96.0* | 2.8 | 5.8 | 10.3
CC1=C(CO)C(=O)OC([C@@H](C)C2CC[C@H]3C4C[C@H]5O[C@]56[C@@H](O)C=CC(=O)[C@]6(C)C4CC[C@]23C)C1 (some centres undefined) | 5.7 | 5.0 | 64.6* | 2.8 | 76.7* | 76.6*
COC(=O)[C@]12C[C@H](CC(=O)NCc3cccc(C(F)(F)F)c3)C(=O)N(CCc3ccc(OC)c(OC)c3)C1=C[C@H](C1CCCC1)O[C@@H]2C | . | . | . | 1.9 | . | .
C[C@@H]1CN([C@@H](C)CO)C(=O)c2cc(C#CC(C)(C)O)cnc2O[C@@H]1CN(C)C(=O)c1ccccc1F | -0.1 | . | 6.2 | 2.4 | . | .
CCN(CC)CCCNC(=O)CSc1c2c(nc3cc(Cl)ccc13)CCCC2 | -9.6 | -0.7 | 29.2* | -3.4 | 39.1* | 27.6*
CN(C)Cc1c(C(C)(C)O)[nH]c2cc(F)ccc12 | . | . | . | 2.0 | . | .
O=C(Nc1nc2ccccc2[nH]1)NC1CCCCC1 | -1.4 | -15.6 | 101.7* | 7.4 | 3.8 | 2.9
CCOC(=O)c1c(NC(=O)COC(=O)c2cccc([N+](=O)[O-])c2)sc(C(=O)N(C)C)c1C | -10.7 | . | -1.3 | 1.9 | . | .
Cc1ccc(S(=O)(=O)c2ncccc2[N+](=O)[O-])cc1 | -6.3 | 0.2 | 42.5* | 1.0 | 55.4* | 70.2*
CN(C)/C=C1\C(=O)ON=C1c1ccccc1 | -7.1 | -2.4 | 5.5 | 6.8 | . | .
CCNC(=S)NNC(=O)c1cnccn1 | . | . | . | 1.2 | . | .
O=C(NC1CCCCC1)C(c1ccnc2ccccc12)n1c(=O)c(-c2ccco2)nc2ccccc21 (centres undefined) | . | . | 55.5* | 32.5 | 50.2* | 8.1
Cc1ccc(NC(=O)c2nc(S(=O)(=O)Cc3ccccc3C)ncc2Cl)cc1C | -3.9 | -2.0 | 71.7* | 12.6 | 97.9* | 97.4*
CC(OC(=O)c1ccc(NS(=O)(=O)c2ccc3[nH]c(=O)[nH]c3c2)cc1)C(N)=O (centres undefined) | -6.5 | -3.6 | 2.8 | 3.4 | . | .
O=C(C=C1SCCS1)/C=C/c1ccco1 | 8.7 | 31.9 | 31.3* | 10.2 | 44.0* | 48.2*
Cc1cccc(OCCNc2cc(N3CCN(CCO)CC3)ccc2[N+](=O)[O-])c1 | -12.6 | -7.7 | 27.4* | 2.8 | 16.3 | 9.3
SMILES | NadD inh | HCV core dimer | ABHD5 PLIN5 PPI | rCAG RNA binder | ABHD5 PLIN5 conf | HNF4 split-luc
Cc1ccc(NC(=O)CNCc2ccccc2OCC(=O)Nc2ccc(I)cc2)cc1 | . | . | . | 8.7 | . | .
O=C(O)c1ccccc1C(=O)c1ccc(Cl)cc1 | 0.6 | -3.3 | -0.7 | 0.0 | . | .
CCOC(=O)C1CCN(Cc2cc(Cl)c3ccccc3c2O)CC1 | 2.4 | -11.5 | 65.9* | . | 19.6 | 55.2*
Cc1cc(O)c(-c2cc(O)c(C)cc2O)cc1O | 14.0 | -50.2 | 43.6* | 5.4 | 37.4* | 86.6*
O=C(C[C@H]1C[C@H](C(=O)N2CCOCC2)[C@@]2(CCC3CCCC3)c3[nH]c4cc(-c5ccco5)ccc4c3CCN2C1=O)NCc1cccc(C(F)(F)F)c1 | 23.2 | . | 23.5* | 21.5 | 8.3 | 1.8
COc1cc(CNC(C)(C)CO)cc(Br)c1OCc1ccc(Cl)cc1Cl | -4.9 | -19.5 | 34.3* | 1.6 | 19.6 | 4.0
Cn1ccnc1Sc1cc(NCCCO)c([N+](=O)[O-])c2nonc12 | -5.7 | 4.7 | 25.9* | -2.3 | 29.4* | 94.6*
O=C(CSc1nnc(-c2ccco2)n1-c1ccc(Cl)cc1)Nc1ccccc1-c1ccccc1 | . | . | . | 3.2 | . | .
COc1ccc(C=CC(=O)c2ccc(OC)c(OC)c2O)cc1OC | -9.9 | . | 45.8* | 1.9 | 55.1* | 43.6*
COc1ccccc1-c1csc(C(O)c2ccc(F)cc2)n1 (centres undefined) | 4.6 | . | -0.9 | -0.2 | . | .
CCc1nnc2n1N=C(c1ccc(OC)cc1)CS2 | -4.3 | -2.1 | -2.0 | -0.4 | . | .
CCN(CC)c1ccc(C=C2SC(=S)NC2=O)cc1 | 7.9 | . | 6.2 | 24.9 | . | .
O=S(=O)(/C(=C/c1ccc(C(F)(F)F)cc1)c1nc2ccccc2[nH]1)c1ccccc1 | 0.1 | 3.7 | 70.2* | 2.0 | 104.2* | 103.3*
O=C(NC1CCCC1)C1C(c2ccccc2)=Nc2ccccc2N1C(=O)c1cc(Cl)cc(Cl)c1 (centres undefined) | . | . | -5.2 | 3.6 | . | .
CC1(C(=O)Nc2cnc3ccccc3c2)CCN1Cc1ccc(-c2ccccc2)o1 (centres undefined) | 7.0 | . | 65.0* | 9.6 | 46.5* | 69.7*
Cc1ccc(NC(=O)CSc2nnc(-c3cccnc3)n2Cc2ccco2)c(C)c1 | . | . | . | 3.1 | . | .
CN(C)C1=NC(=O)/C(=C/c2ccc(-c3ccc(S(N)(=O)=O)cc3)o2)S1 | . | -20.2 | . | . | . | .
